The values below come from ChEMBL document CHEMBL1799963, “Discovery of novel benzopyranyl tetracycles that act as inhibitors of osteoclastogenesis induced by receptor activator of NF-κB ligand” (J Med Chem, 2010).

Each structure is given as a SMILES string. Active and inactive are the calls of the source. The rule behind the calls is not given here.

For series [1], the system named is RAW264.7. In words: Inhibition of RANKL-induced osteoclastogenesis in mouse RAW264.7 cells assessed as decrease in TRAP-positive cells after 1 hr by microplate reader assay. Particulars: RAW264.7, 1 h. The format is functional, cell-based. In short, it runs like this:
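RAW264.7 in α-MEM/10% FBS plus 100 ng/mL RANKL; compound or DMSO vehicle added after 24 h, dose-dependent series. On day 4, cells fixed and TRAP activity read as p-nitrophenylphosphate (5 mM) hydrolysis in tartrate-containing citrate buffer pH 4.6, 1 h, NaOH stop, A410. IC50 derived; triplicate.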

A further series relates to Macrophage. Description: Inhibition of RANKL-induced osteoclastogenesis in BALB/c mouse Bone marrow macrophages assessed as decrease in TRAP-positive cells after 1 hr by microplate reader assay. It is filed as functional, cell-based. In short, it runs like this: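 BALB/c femur/tibia monocytes grown 1 day with 10 ng/mL M-CSF, then nonadherent cells 3 days with 30 ng/mL M-CSF. Adherent BMMs plated at 3 10^5 cells/well with 100 ng/mL RANKL and 30 ng/mL M-CSF, then given compound dose series. TRAP activity read via p-nitrophenylphosphate hydrolysis (pH 4.6 citrate, tartrate, 1 h, A410). IC50 derived.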

Series [2] is described as follows: Cytotoxicity against mouse RAW264.7 cells assessed as cell viability at 30 uM after day 4 by CCK-8 assay. The settings on record: read-out: Activity. The format is cell-based. In short, it runs like this:
(§1)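 RAW264.7 cells exposed to compound at 30 μM final for 1 day or 4 days; viability read by CCK-8 assay.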
Background: Tetrazolium assays rely on reduction of a dye to a coloured formazan, in cell work by metabolically active cells.

Series [3] is described as follows: Cytotoxicity against mouse RAW264.7 cells assessed as cell viability at 30 uM after day 1 by CCK-8 assay. It is filed as cell-based. Particulars: read-out: Activity. The method, boiled down: as §1
For series [4], the system named is RAW264.7. Description: Inhibition of RANKL-induced osteoclastogenesis in mouse RAW264.7 cells assessed as TRAP-positive cells at 10 uM after 1 hr by microplate reader assay. It is filed as functional. The arrangement: scale not given: the % may be the effect or the level left. The method, boiled down: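 RAW264.7 plated at 1 10^3 cells/well in α-MEM/10% FBS with 100 ng/mL RANKL; compound (10 μM) or DMSO vehicle added after 24 h. On day 4, cells fixed (10% formalin 10 min, 95% ethanol 1 min). TRAP activity measured in 50 mM citrate pH 4.6 with 10 mM tartrate and 5 mM p-nitrophenylphosphate for 1 h, stopped with 0.1 N NaOH, A410. Triplicate; 100% = RANKL minus vehicle difference.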

The test system of series [5] is RAW264.7. Description: Downregulation of RANKL-induced NFATc1 mRNA expression in mouse RAW264.7 cells at 10 uM by RT-PCR analysis. The format is functional, cell-based.
In series [6] the test system is RAW264.7. Description: Inhibition of c-Src mRNA expression in mouse RAW264.7 cells at 10 uM by RT-PCR analysis. The format is functional, cell-based.
For series [7], the system named is RAW264.7. Description: Downregulation of RANKL-induced fra2 mRNA expression in mouse RAW264.7 cells at 10 uM by RT-PCR analysis. It is filed as functional, cell-based.
Series [8] deals with RAW264.7. In words: Inhibition of MMP-7 mRNA expression in mouse RAW264.7 cells at 10 uM by RT-PCR analysis. The format is functional, cell-based.
Series [9] relates to RAW264.7. In words: Inhibition of TRAP mRNA expression in mouse RAW264.7 cells at 10 uM by RT-PCR analysis. The format is functional, cell-based.
Series [10] in a line: Inhibition of NFkappa signaling in mouse RAW264.7 cells assessed as reduction in RANKL-induced transcriptional activation on NF-kappaB at 10 uM by luciferase reporter gene assay. It is filed as cell-based. (In a reporter assay the amount or activity of a reporter protein is the signal.)
In series [11] the test system is RAW264.7. In words: Downregulation of RANKL-induced c-fos mRNA expression in mouse RAW264.7 cells at 10 uM by RT-PCR analysis. The format is functional, cell-based.
The subject of series [12] is RAW264.7. Description: Inhibition of RANKL-induced ERK phosphorylation in mouse RAW264.7 cells at 10 uM by Western blot analysis. The format is cell-based. Background: In western blotting, separated proteins are transferred to a membrane and probed.
Series [13] can be described thus: Inhibition of NFkappa signaling in mouse RAW264.7 cells assessed as reduction in RANKL-induced transcriptional activation on NF-kappaB by luciferase reporter gene assay. The format is cell-based.

As a reminder, the IC50 is the concentration needed to halve the response being measured. As to `O=c1n(-c2ccccc2)c(=O)n2n1CC=C1C2c2ccc(O)cc2OC12CCCC2` (centres undefined), the results for the half-maximal inhibitory concentration (IC50) with RAW264.7 [1] and in the series on Macrophage were 5.09 µM and 6.05 µM, respectively. Further, the viability at 4 day, 30 µM in series [2] stood at 46%. Further, the viability at 1 day, 30 µM in series [3] is 77.8%. For the same compound, in the series with RAW264.7 [4], the Activity stood at 30%.
Consider `CC1(C)Oc2cc(F)ccc2C2C1=CCn1c(=O)n(-c3ccccc3)c(=O)n12` (centres undefined), for which the Activity in the series with RAW264.7 [4] is 121%.
Still for that read-out and setting: then `CC1(C)Oc2cc(O)ccc2C2C1=CCn1c(=O)n(-c3cccc([N+](=O)[O-])c3)c(=O)n12` (centres undefined), with 105%; and `COc1ccc(-n2c(=O)n3n(c2=O)C2C(=CC3)C(C)(C)Oc3cc(O)ccc32)cc1` (centres undefined), with 93%.
The same measure, in the same setting: for `COc1ccc2c(c1)C1C(=CCn3c(=O)n(-c4ccccc4)c(=O)n31)C(C)(C)O2` (centres undefined) the value was 100%.
Same read-out and setting: then `CNc1ccc2c(c1)OC(C)(C)C1=CCn3c(=O)n(-c4ccccc4)c(=O)n3C12` (centres undefined), with 107%.
Turning to `COc1ccc2c(c1O)OC(C)(C)C1=CCn3c(=O)n(-c4ccccc4)c(=O)n3C12` (centres undefined), the IC50 in the series on Macrophage came to 22.2 µM. Further, the Activity in the series on RAW264.7 [4] is reported as 69%.
With `CC1(C)Oc2ccccc2C2C1=CCn1c(=O)n(-c3ccccc3)c(=O)n12` (centres undefined), the outcome with RAW264.7 [5], with RAW264.7 [7] and with RAW264.7 [11] was inactive. Further, the inhibition entry with RAW264.7 [6], in the series with RAW264.7 [8], with RAW264.7 [9] and in the series on RAW264.7 [12] was “inactive” throughout. Besides, in series [10], the inhibition entry was “Active”. For the same compound, in the series with RAW264.7 [4], the Activity is listed as 104%.
In the case of `CC1(C)Oc2cc(O)ccc2C2C1=CCn1c(=O)n(-c3ccc(C(C)(C)C)cc3)c(=O)n12` (centres undefined), the IC50 in the series on RAW264.7 [1] came out at 6.94 µM; in the series with Macrophage it was 6.77 µM. Besides, in series [2], the viability at 4 day, 30 µM was found to be 73.4%. The viability at 1 day, 30 µM in series [3] is 79.7%. For the same compound, the Activity in the series with RAW264.7 [4] was 53%.
`CCCN1CCC2(CC1)Oc1cc(O)ccc1C1C2=CCn2c(=O)n(-c3ccccc3)c(=O)n21` (centres undefined): in the series on RAW264.7 [4], the Activity is recorded as 99%.
On the same count and under the same terms, for `COc1cccc(-n2c(=O)n3n(c2=O)C2C(=CC3)C(C)(C)Oc3cc(O)ccc32)c1` (centres undefined) the value was 86%.
Still for that read-out and setting: for `CC1(C)Oc2cc(O)ccc2C2C1=CCn1c(=O)n(C3CCCCC3)c(=O)n12` (centres undefined) the value was 113%; for `Cn1c(=O)n2n(c1=O)C1C(=CC2)C(C)(C)Oc2cc(O)ccc21` (centres undefined), 95%.
The same measure, in the same setting: for `CC1(C)Oc2cc(O)ccc2C2C1=CCn1c(=O)n(-c3ccccc3Cl)c(=O)n12` (centres undefined) the value was 95%.
In the case of `CC1(C)Oc2cc(O)ccc2C2C1=CCn1c(=O)n(-c3ccc(F)cc3)c(=O)n12` (centres undefined), the values for the half-maximal inhibitory concentration (IC50) with RAW264.7 [1] and in the series with Macrophage were 8.08 µM and 11.9 µM, respectively. In addition, the viability at 4 day, 30 µM in [2] was 80.7%. Also, the viability at 1 day, 30 µM in [3] was found to be 99%. For the same compound, the Activity in the series with RAW264.7 [4] is reported as 68%.
`CC1(C)Oc2cc(O)ccc2C2C1=CCn1c(=O)n(-c3ccc(Cl)cc3)c(=O)n12` (centres undefined): the Activity in the series with RAW264.7 [4] came out at 112%.
On the same count and under the same terms, for `CC1(C)Oc2cc(O)ccc2C2C1=CCn1c(=O)n(-c3ccc(Br)cc3)c(=O)n12` (centres undefined) the value was 83%.
Same read-out and setting: then `COc1cc2c(cc1OC)C1C(=CCn3c(=O)n(-c4ccccc4)c(=O)n31)C(C)(C)O2` (centres undefined), with 99%.
Same read-out and setting: then `COc1ccc2c(c1)OC(C)(C)C1=CCn3c(=O)n(-c4ccccc4)c(=O)n3C12` (centres undefined), with 108%.
Regarding `Cc1ccc(-n2c(=O)n3n(c2=O)C2C(=CC3)C(C)(C)Oc3cc(O)ccc32)cc1` (centres undefined), the outcome in the series on RAW264.7 [5], with RAW264.7 [7] and in the series on RAW264.7 [11] was Active. The inhibition result with RAW264.7 [6], in the series on RAW264.7 [8], in the series on RAW264.7 [9] and in the series on RAW264.7 [12] was “Active” in each case. The concentration for half-maximal inhibition (IC50) in the series with RAW264.7 [1] was 7.97 µM; in the series on Macrophage it was 7.05 µM. The viability at 4 day, 30 µM in [2] is 86.9%. The viability at 1 day, 30 µM in [3] was 100%. Besides, the Activity in the series on RAW264.7 [4] is reported as 50%. For the same compound, in series [13], the inhibition entry is “Dose-dependent effect”.
Regarding `CC(=O)N1CCC2(CC1)Oc1cc(O)ccc1C1C2=CCn2c(=O)n(-c3ccccc3)c(=O)n21` (centres undefined), the Activity in the series on RAW264.7 [4] is 113%.
On the same count and under the same terms, for `CC1(C)Oc2cc(O)ccc2C2C1=CCn1c(=O)n(-c3ccccc3I)c(=O)n12` (centres undefined) the value was 101%.
Regarding `CC1(C)Oc2cc(O)ccc2C2C1=CCn1c(=O)n(-c3ccccc3)c(=O)n12` (centres undefined), the outcome with RAW264.7 [5], with RAW264.7 [7] and in the series on RAW264.7 [11] was Active. Further, the inhibition entry in the series with RAW264.7 [6], in the series on RAW264.7 [8], in the series with RAW264.7 [9] and in the series with RAW264.7 [12] was “Active” each time. The IC50 in the series on RAW264.7 [1] was 7.07 µM; in the series on Macrophage, 6.13 µM. For the same compound, the viability at 4 day, 30 µM in [2] came out at 74%. In addition, in series [3], the viability at 1 day, 30 µM was 85.9%. Further, the Activity in the series with RAW264.7 [4] is recorded as 43%. Also, the inhibition result in series [13] is “Dose-dependent effect”.
Regarding `CC1(C)Oc2cc(O)ccc2C2C1=CCn1c(=O)n(Cc3ccccc3)c(=O)n12` (centres undefined), the Activity in the series on RAW264.7 [4] came out at 98%.
